TMEM16A act: TMEM16A chloride channel activators or potentiators, primary screen, cell-based, HTS; Anoctamin-1 (Mus musculus), Q8BHY3; HEK293 TMEM16A/YFP-H148Q/I152L, iodide quench fluorescence; hits give low values; B-score at 10 µM; 340,000 tested, 0.3% active;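 active means fluorescence-ratio B-score plate-corrected deviation score at least 3 library SD below zero, with starting fluorescence score within 5 deviations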;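 further: channel opened by trigger with iodide after compound preincubation; score built on the fluorescence ratio of max minus min over baseline; more negative score means more quench and so TMEM16A activation or potentiation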
MC4R antagonist: MC4R antagonists of cAMP signaling, primary screen, cell-based, TR-FRET, antagonist arm of biased-ligand search | Melanocortin receptor 4 (Homo sapiens), P32245 | MC4R-expressing cells, MTII-stimulated cAMP, LANCE TR-FRET | inhibition, % at 6.5 µM | 360,000 tested, 0.48% active;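 active means inhibition above its plate's cutoff, the mean of tested wells on that plate plus 3 SD, cut at about 29% in these data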
Target sequence (P32245 whole entry, looked up): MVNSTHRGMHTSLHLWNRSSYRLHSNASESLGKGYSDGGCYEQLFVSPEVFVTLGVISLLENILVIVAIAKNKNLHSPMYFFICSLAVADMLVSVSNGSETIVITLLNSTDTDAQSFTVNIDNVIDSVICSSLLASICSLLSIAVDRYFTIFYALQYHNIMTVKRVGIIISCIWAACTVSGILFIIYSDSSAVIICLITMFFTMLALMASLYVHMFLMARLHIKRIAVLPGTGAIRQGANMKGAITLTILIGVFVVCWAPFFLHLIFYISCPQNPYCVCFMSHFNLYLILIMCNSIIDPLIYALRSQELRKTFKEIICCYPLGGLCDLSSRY
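System – human MC4R-expressing U2OS cells · Also added – Melanotan II · Dosing – one concentration, 6.5 µM nominal · Timing – 30-min compound, 1-h challenge, 1-h detection, room temperature · Measured by – Eu-cAMP/anti-cAMP TR-FRET, emission 671 nm · Replicates – singlicate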
MC4R ag barr: MC4R agonists recruiting beta-arrestin, primary screen, cell-based, luminescence, agonist arm of biased-ligand search. Melanocortin receptor 4 (Homo sapiens), P32245. 360,000 tested, 0.98% active. activation, % at 8.9 µM. U2OS MC4R beta-arrestin complementation; percent of melanotan II response, DMSO zero;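 active means activation above a per-plate cutoff, the mean activation of sample wells on that plate plus 3 SD, cut at about 8% in these data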
CSC inhib: cancer stem cell viability inhibitors, primary screen, luminescence. cancer stem cell-like cells viability. inhibition, % at 7.5 µM. 300,000 tested, 1.1% active. AID 2717, 2010; in the data active means inhibition above about 75%; inconclusive means no clear call, values can overlap the other calls; tested in HMLE shEcad cells
Beta cell apopt: inhibitors of cytokine-induced beta cell apoptosis, primary screen, luminescence | INS-1E cytokine-induced death, ATP luminescence, 48 h; percent of positive-control rescue, neutral wells zero | protection from apoptosis, % (no concentration beside the values) | 300,000 tested, 0.8% active | AID 435005, 2010;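 active means Every replicate reaches about 75%, or at least half do and their mean reaches it too, limit read from the data; inconclusive means At least half of replicates reach the limit but their mean does not; inactive means Under half of replicates reach the limit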;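 further: higher means more ATP so stronger rescue from cytokine killing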
TMEM16A inh: TMEM16A chloride channel inhibitors, primary screen, cell-based, HTS; Anoctamin-1 (Mus musculus), Q8BHY3; HEK293 TMEM16A/YFP iodide influx fluorescence, ionomycin; normalized B-score (activity score, 25-100; higher = stronger inhibition) at 10 µM; 310,000 tested, 1.2% active;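 active means ratio plate-corrected score three or more library SD toward inhibition, starting fluorescence score within five deviations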;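 further: score derived from kinetic fluorescence span divided by baseline fluorescence per well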
U2OS cAMP counter: nonselective cAMP signaling inhibitors, parental cells, counter-screen for MC4R biased antagonist project, cell-based, TR-FRET, U2OS, forskolin, triplicate. shares compounds with MC4R antagonist. LANCE TR-FRET. inhibition, % at 6.5 µM. 1,600 tested, 26% active. AID 602193, 2012;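 active means mean inhibition over triplicates above the low-control well mean plus 3 SD, set per campaign, cut at about 13% in these data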;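 further: signal is single emission at 671 nm which falls as cellular cAMP rises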
MC4R antag conf: MC4R cAMP antagonists, retest, confirmation, cell-based, TR-FRET; MC4R-expressing cells, MTII-stimulated cAMP; AID 602195, 2012; shares compounds with MC4R antagonist; 1,600 tested, 27% active; inhibition, % at 6.5 µM; in the data active means inhibition above about 29%
Each line names hits and unclear results; the compound was inactive in the other large screens (follow-up assays come after a bar, where shown). An excerpt weighted towards active compounds, which were near 3.8% of everything screened.

CCN(CC)c1ccc(C2Nc3cccc4cccc(c34)N2)c(O)c1	MC4R antagonist 32.6 | U2OS cAMP counter inactive | MC4R antag conf 29.1
CC(=O)Nc1ccc(S(=O)(=O)Nc2ccccc2C(=O)N2CCCCCC2)cc1	none
O=C(Nc1sc2c(c1C(=O)NCC1CCCO1)CCCC2)c1cccs1 (stereo unspecified)	MC4R antagonist 31 (no result: CSC inhib, Beta cell apopt) | U2OS cAMP counter inactive | MC4R antag conf inactive
CN(C)c1ccc(-n2cccc2/C=C/[N+](=O)[O-])cc1	MC4R antagonist 38.9, CSC inhib 87.2 | U2OS cAMP counter inactive | MC4R antag conf 30.8
COc1ccc(NC(=O)Nc2cc3oc4ccccc4c3cc2OC)cc1	none
Cc1ccccc1COc1cccn2c(N(C)C(=O)CCC3CCCC3)c(C)nc12	none (no result: TMEM16A act, CSC inhib, Beta cell apopt, TMEM16A inh)
Cc1ccc(S(=O)(=O)NCC(=O)OCC(=O)Nc2ccccc2OC(F)F)cc1	MC4R antagonist 33 | U2OS cAMP counter 13 | MC4R antag conf 29
O=C(Nc1nnc(Cc2c[nH]c3ccccc23)s1)c1ccc(Cl)cc1Cl	none
O=C(Nc1cccc(S(=O)(=O)NC2=NCCC2)c1)c1cn(-c2ccccc2)nc1-c1ccc(F)cc1	MC4R antagonist 29 (no result: TMEM16A inh) | U2OS cAMP counter inactive | MC4R antag conf inactive
C[C@H](CO)N1C[C@H](C)[C@@H](CN(C)S(C)(=O)=O)Oc2ccc(NC(=O)CCN3CCOCC3)cc2C1=O	none (no result: TMEM16A act, CSC inhib, Beta cell apopt, TMEM16A inh)
Cc1ccccc1CN1CCC(Oc2ccc(C(=O)N3CCCC3)cc2)CC1	MC4R antagonist 28.7 | U2OS cAMP counter inactive | MC4R antag conf inactive
CCCN(CCC)S(=O)(=O)c1ccc(Cl)c([N+](=O)[O-])c1	MC4R antagonist 41.0 | U2OS cAMP counter 30.9 | MC4R antag conf 49.7
Cc1cc(Br)ccc1NC(=O)CNC(=O)Cn1ncc(Cl)c(Cl)c1=O	MC4R antagonist 47.4, CSC inhib 83.2 | U2OS cAMP counter 28.6 | MC4R antag conf 52.7
COc1ccc(C2CC(c3ccc(Cl)cc3Cl)Nc3nc(N)nn32)cc1 (stereo unspecified)	none (no result: CSC inhib)
CC(C)NC(=O)Cn1c(SCC(=O)NC2CCCC2)nc2ccccc21	none
Cc1ccc(-c2csc(NS(=O)(=O)c3cccc(F)c3)n2)o1	none (no result: TMEM16A inh)
Cc1ccc2c(c1)N(Cc1cccc(Cl)c1)C(=O)c1cccnc1O2	MC4R antagonist 38.8 | U2OS cAMP counter inactive | MC4R antag conf inactive
Cc1ccc(-c2cc(C(=O)N/N=C/c3ccccc3)n[nH]2)o1	none
COc1ccc(Cc2noc(CN3CCN(Cc4cccc(Cl)c4)CC3)n2)cc1OC	MC4R antagonist 33.8 | U2OS cAMP counter 16.6 | MC4R antag conf inactive
O=C(Oc1cncc(Cl)c1)c1sccc1Cl	MC4R antagonist 33 | U2OS cAMP counter inactive | MC4R antag conf inactive
COCCCC1CCN(Cc2nc(-c3ccccc3)no2)CC1	MC4R antagonist 29.9 | U2OS cAMP counter inactive | MC4R antag conf inactive
COc1ccc(N2CCN(C(=O)CN(c3ccc(OC)cc3)S(=O)(=O)c3ccccc3)CC2)cc1	none (no result: Beta cell apopt)
CCCNc1ncnc2nc[nH]c12	none
COc1cc(/C=C/C(=O)OCC(=O)NCc2ccco2)ccc1O	none (no result: CSC inhib)
